Screens (PubChem BioAssay)
ZTA DNA inh – counter-screen for EBNA-1 inhibitors: inhibitors of Epstein-Barr virus ZTA; P03206; ZTA-DNA binding, fluorescence polarization; inhibition, % at 11 µM; 320,000 tested, 0.15% active; AID 2234; in the data active means inhibition above about 33%
Target sequence (P03206 whole entry, looked up): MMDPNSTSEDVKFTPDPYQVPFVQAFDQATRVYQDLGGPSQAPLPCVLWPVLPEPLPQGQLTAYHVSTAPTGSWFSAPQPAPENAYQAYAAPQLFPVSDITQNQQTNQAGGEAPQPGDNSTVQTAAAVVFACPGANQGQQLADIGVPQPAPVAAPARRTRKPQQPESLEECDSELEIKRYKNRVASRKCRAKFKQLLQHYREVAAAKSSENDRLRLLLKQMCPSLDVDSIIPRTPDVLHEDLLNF
PP5 inh – PP5 (human) phosphatase inhibition; AID 1987; 320,000 tested, 0.18% active; purified PP5c, OMFP substrate fluorescence; inhibition, % at 6.7 µM; P53041;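 active means inhibition above the campaign's mean inhibition across all tested compounds plus 3 SD, cut at about 9.5% in these data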
PP1 counter – PP1-alpha (human) inhibition in PP5 counter-screen | P62136 | inhibition, % at 6.7 µM | purified PP1alpha, OMFP fluorescence | AID 2235 | 320,000 tested, 0.9% active;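 active means inhibition above the mean inhibition of all tested compounds plus 3 SD, computed separately for each screening campaign, cut at about 15% in these data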
Target sequence (P62136 whole entry, looked up): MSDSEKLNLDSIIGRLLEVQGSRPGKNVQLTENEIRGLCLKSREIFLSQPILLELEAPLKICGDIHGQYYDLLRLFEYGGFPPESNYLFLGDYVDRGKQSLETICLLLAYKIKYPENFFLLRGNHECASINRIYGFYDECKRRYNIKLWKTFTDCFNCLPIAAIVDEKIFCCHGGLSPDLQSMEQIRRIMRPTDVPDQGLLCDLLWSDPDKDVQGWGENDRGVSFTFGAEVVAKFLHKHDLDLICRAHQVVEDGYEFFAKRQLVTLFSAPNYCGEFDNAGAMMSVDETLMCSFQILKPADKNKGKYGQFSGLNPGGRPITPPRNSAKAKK
EBNA-1 inh – blocks EBNA-1 binding to DNA. EBNA-1 DNA binding, fluorescence polarization. 300,000 tested, 0.34% active. inhibition, % at 14.8 µM; in the data active means inhibition above about 28%
HCV core dimer – HCV core protein dimerization inhibition. TR-FRET GST/Flag-core106 dimerization, 1536-well. AID 1899. 300,000 tested, 0.33% active. inhibition, % at 5 µM;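 active means inhibition above the mean of all tested compounds plus 3 SD, set per screening campaign, cut at about 45% in these data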
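Test system: GST/Flag-tagged HCV core106 proteins; Medium: KF-containing HEPES buffer, pH 7.45, DTT, CHAPS, BSA; Times: compound-protein-antibody incubation 4 h at 22.5 °C; Detection: TR-FRET 671 and 617 nm emission; Benchmarks: wells lacking GST-core106 and wells with excess unlabelled core106.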
EBNA-1 confirm – EBNA-1 (EBV) inhibition, confirmation; shares compounds with EBNA-1 inh; Recombinant EBNA-1 DBD, Cy5-DNA fluorescence polarization; inhibition, % at 14.8 µM; 830 tested, 35% active;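 active means mean inhibition across replicates above a set limit taken from the earlier primary screen, cut at about 28% in these data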
ZTA DNA inh trip – counter-screen for EBNA-1 inhibitors: Epstein-Barr virus ZTA inhibitors, triplicate. shares compounds with EBNA-1 inh. 830 tested, under 10 active. inhibition, % at 11.1 µM. Zta-ZRE DNA binding, Cy5 fluorescence polarization;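 active means mean inhibition over triplicates above a set limit taken from the primary EBNA-1 screen, cut at about 37% in these data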;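 further: purified full length Zta protein with Cy5 labeled ZRE DNA probe; inhibitors lower polarization by freeing the labeled DNA probe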
Of the large screens only hits and unclear results are named; the others gave an inactive call (follow-up assays come after a bar, where shown). Only some compounds are listed: those with a hit (about 1.7% of all), similar ones and a draw of the others.

CCn1nnnc1SCC(=O)N1CCCCC1	none
Cc1ccc(S(=O)(=O)NCC2CCC(C(=O)NCc3ccc4c(c3)OCO4)CC2)cc1 (stereo not given)	none
O=c1[nH]c(C2CCN(S(=O)(=O)/C=C/c3ccccc3)CC2)nc2c1nnn2Cc1ccc(F)cc1	PP1 counter 16.6
COc1ccc(OC)c(NC(=O)CS(=O)(=O)Cc2nc(-c3ccccc3C)oc2C)c1	EBNA-1 inh 57 | EBNA-1 confirm inactive | ZTA DNA inh trip inactive
COc1cc2c(cc1NC(=O)CSc1ccccc1)oc1ccccc12	ZTA DNA inh 33.5
CCCCc1c(C)nn(-c2nnc3c4ccccc4n(C)c3n2)c1C	PP1 counter 17
CCN(CC)c1ccc(NC(=O)c2ccc3c(c2)c(C)c(C)n3C)cc1	PP1 counter 17
Cc1ccc(C)c(OCC(=O)Nc2nonc2NC(=O)COc2cc(C)ccc2C)c1	PP1 counter 17
COc1ccc(S(=O)(=O)N(C)CC(=O)NCc2cccnc2)cc1Cl	none
COc1ccc2nc(-n3c(O)c(C4=c5ccccc5=NC4=O)[nH]c3=S)sc2c1	PP1 counter 15.3
Cc1ccc(SCc2nc3ccccc3n2CC(=O)Nc2ccccc2)cc1	none
CCOc1ccccc1C(=O)NC(C(=O)OCC(=O)Nc1nnc(-c2ccccc2)o1)C(C)C (stereo not given)	PP1 counter 16
O=C(NC(=S)Nc1cccc(S(=O)(=O)NC2=NCCC2)c1)c1cc(-c2ccco2)nc2ccccc12	none
COc1ccccc1NS(=O)(=O)c1cc(NC(=O)c2ccc3ccccc3n2)ccc1Cl	EBNA-1 inh 52 | EBNA-1 confirm inactive | ZTA DNA inh trip inactive
CCS(=O)(=O)N1CCN(S(=O)(=O)c2ccc(S(=O)(=O)NC3CC3)cc2)CC1	EBNA-1 inh 48 | EBNA-1 confirm 44 | ZTA DNA inh trip inactive
CSc1ccccc1NC(=O)Cn1nnc(-c2ccc(S(C)(=O)=O)cc2)n1	EBNA-1 inh 41 | EBNA-1 confirm 53 | ZTA DNA inh trip inactive
Cc1ccc(NC(=O)Cn2c(=O)n(CCCC(=O)NCc3ccco3)c(=O)c3ccccc32)cc1	EBNA-1 inh 38 | EBNA-1 confirm 45 | ZTA DNA inh trip inactive
CN1C(=O)C(C)(C)c2cc(S(=O)(=O)N(C)Cc3ccccc3)ccc21	none
COC(=O)N/N=C/c1cc(N=Nc2ccccc2)ccc1O	none
O=C(CCn1nnc2ccccc21)Nc1nnc(-c2ccccc2F)s1	PP1 counter 16.7
Cc1ccc(S(=O)(=O)N2CCN(c3nc(C(C)C)c4c(c3C#N)CC(C)(C)OC4)CC2)cc1	ZTA DNA inh 70, EBNA-1 inh 88
NC1=NC(c2ccccc2C(F)(F)F)N(c2ccc(F)c(Cl)c2)C(N)=N1 (stereo not given)	none
CN(C)c1ccc(NC(=O)Cn2c(=O)n(Cc3ccccc3)c(=O)c3ccccc32)cc1	EBNA-1 inh 43 | EBNA-1 confirm 35 | ZTA DNA inh trip inactive
CC1=C(C(=O)Nc2ccccc2)C(c2ccc(C)o2)n2c(s/c(=C/c3ccccc3)c2=O)=N1 (stereo not given)	none
CCC(C)NC(=O)c1ccc([N+](=O)[O-])c(Cl)c1 (stereo not given)	EBNA-1 inh 28 | EBNA-1 confirm inactive | ZTA DNA inh trip inactive
CCCCC1=CC2=C(c3ccco3)C(=O)C(C)(OC(=O)c3ccc(OC)cc3)C(=O)C2=CN1c1ccc(OC)cc1 (stereo not given)	PP1 counter 16, HCV core dimer 58
CCc1nnc(NS(=O)(=O)c2ccc(NC(=S)NC(=O)/C=C/c3ccc(OC)cc3)cc2)s1	none
CCCCCCCC/C=C\CCCCCCCC(=O)NCCO	none
Cc1[nH]n(-c2ccccc2)c(=O)c1C=Nc1cccc2cccnc12	PP1 counter 16
Cc1ccnc(NC(=O)CCC(=O)N(CC(=O)NC(C)(C)C)c2ccc3c(c2)OCO3)c1	none
O=C(Nc1nc2cc3c(cc2s1)OCCO3)c1ccc(N2C(=O)CCC2=O)cc1	EBNA-1 inh 62 | EBNA-1 confirm 57 | ZTA DNA inh trip inactive
COC(=O)c1sc(N2C(=O)c3oc4ccccc4c(=O)c3C2c2cccc(O)c2)nc1C (stereo not given)	none
COC(=O)CNC(=O)C(Cc1ccccc1)NS(=O)(=O)c1ccc2c(c1)c(=O)n(C)c(=O)n2C (stereo not given)	none
Cc1cc(N/N=C/c2cccc(F)c2)nc(NCc2ccccc2)n1	none
COc1ccc(-n2c(CN3CCN(c4ccccc4)CC3)nc3ccc([N+](=O)[O-])cc3c2=O)c(OC)c1	none
Cc1cc(C(=O)N/N=C/c2ccc(-c3cccc(Br)c3)o2)n[nH]1	EBNA-1 inh 35 | EBNA-1 confirm inactive | ZTA DNA inh trip inactive
Cc1cccc(N2CCN(S(=O)(=O)c3ccc4c(c3)C(C)(C)C(=O)N4C)CC2)c1C	HCV core dimer 46.6
Cc1ccc(-c2csc3ncnc(SCC(=O)Nc4nnc(C)s4)c23)cc1	EBNA-1 inh 38 | EBNA-1 confirm inactive | ZTA DNA inh trip inactive
O=C1OC(c2ccccc2)c2ccccc21 (stereo not given)	none
CCOc1ccc(/C=N/NC(=O)C(=O)NCc2ccco2)cc1	EBNA-1 inh 34 | EBNA-1 confirm inactive | ZTA DNA inh trip inactive
COc1cccc(-c2c(C(=O)N/N=C(\C)c3ccc(Cl)s3)nnn2-c2nonc2N)c1	EBNA-1 inh 35 | EBNA-1 confirm inactive | ZTA DNA inh trip inactive
O=C(Cn1c(=O)n(Cc2ccccc2)c(=O)c2ccccc21)NCc1ccco1	none
Cc1ccc(S(=O)(=O)NC(=O)c2ccc(-c3ccc(-c4ccccc4)cc3)o2)c(C)c1	PP1 counter 16
COc1ccc(S(=O)(=O)N2CCOCC2)cc1NC(=O)c1cc2c(s1)CCCC2	none
COCCNC(=O)CSc1nc2nn(-c3ccccc3)c(=O)c-2c2n1CCCCC2	none
CC(=O)c1ccc(N2CCN(S(=O)(=O)c3cc(-c4cc(C)no4)ccc3C(C)C)CC2)cc1	none
CCC(=O)Nc1cccc(-c2cc3ccccc3oc2=O)c1	none
CCOc1ccc(-n2nnc3c(=O)n(CC(=O)c4ccccc4)cnc32)cc1	EBNA-1 inh 30 | EBNA-1 confirm inactive | ZTA DNA inh trip inactive
O=C(Nc1cccc(-c2nnc(-c3ccccc3)o2)c1)C1CCCCC1	EBNA-1 inh 75 | EBNA-1 confirm 107 | ZTA DNA inh trip inactive
O=C(CN1C(=O)NC2(CCCCCC2)C1=O)c1ccc(OC(F)F)cc1OC(F)F	none
CCc1nnc(NC(=O)c2sc3nc4c(cc3c2N)CCCCC4)s1	none
Cc1ccc(C)c(N2CCN(S(=O)(=O)c3ccc4[nH]c(=O)ccc4c3)CC2)c1	HCV core dimer 46.0
COc1ccc(/C=C/C(=O)OCC(=O)NC2CCCC2)c(OC)c1	none (no result: EBNA-1 inh, HCV core dimer)
COc1cc(CNC2CCCCCCC2)cc(Cl)c1OC	EBNA-1 inh 90 | EBNA-1 confirm inactive | ZTA DNA inh trip inactive
Cc1ccc(C(=O)C(NC(=O)c2ccco2)Nc2sc3c(c2C(N)=O)CCCC3)cc1 (stereo not given)	HCV core dimer 66
